Results from ChEMBL document CHEMBL1122742, “Cardiotonic agents. 1. 4,5-Dihydro-6-[4-(1H-imidazol-1-yl)phenyl]-3 (2H)-pyridazinones: novel positive inotropic agents for the treatment of congestive heart failure” (J Med Chem, 1984).
“And” between values parts separate entries of the source, which are not always exact repeats. Equal entries are not always repeated.

Tests used:
Canis familiaris [1] = test: Positive inotropic effect (increased myocardial contractility) in chronically instrumented conscious dogs at 0.1 mg/kg oral administration for 6 hours
Canis familiaris [2] = test: Positive inotropic activity in anesthetized dogs; format: functional; settings: Canis lupus familiaris
Outline: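 Anesthetized dogs received increasing intravenous half-log doses across 0.001–1.0 mg/kg. dP/dtmax was recorded while heart rate and aortic pressure were monitored. ED50 was taken from the linear part of each animal's dose–response curve by least squares, then averaged as mean and SEM.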

Canis familiaris [3] = test: Positive inotropic effect (increase in heart rate) in chronically instrumented conscious dogs at 0.1 mg/kg oral administration for 6 hours
Canis familiaris [4] = test: Positive inotropic effect (increased myocardial contractility) in anesthetized dogs at 0.001-0.10 mg/kg intravenous administration, range 10.5-148.5
Canis familiaris [5] = test: Positive inotropic effect (increase in heart rate) in anesthetized dogs at 0.001-1.0 mg/kg intravenous administration, range is 2.5-43.8; format: functional, Canis lupus familiaris
Outline: (§1)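 Anesthetized dogs were given increasing intravenous half-log doses within 0.001–1.0 mg/kg. Heart rate, aortic blood pressure and dP/dtmax were recorded simultaneously. Changes are expressed as percent of control, with mean ± error at each dose.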

Canis familiaris [6] = test: Positive inotropic effect (reduced mean aortic blood pressure) in anesthetized dogs at 0.001-1.0 mg/kg intravenous administration; format: functional, Canis lupus familiaris, Artery
Outline: as §1

Bos taurus = organism: Bos taurus; test: Percent inhibition of crude bovine cardiac phosphodiesterase at 190 uM
Canis familiaris [7] = test: Positive inotropic effect (increase in heart rate) in anesthetized dogs at 0.001-1.0 mg/kg intravenous administration, range is 1.2-33.8; format: functional, Canis lupus familiaris
Outline: as §1

Canis familiaris [8] = test: Positive inotropic effect (increase in heart rate) in chronically instrumented conscious dogs at 1.0 mg/kg oral administration for 6 hours; format: functional, Canis lupus familiaris
Canis familiaris [9] = test: Positive inotropic effect (increased myocardial contractility) in chronically instrumented conscious dogs at 1.0 mg/kg oral administration for 6 hours; format: functional, Canis lupus familiaris
Canis familiaris [10] = test: Positive inotropic effect (reduced mean aortic blood pressure) in anesthetized dogs at 0.001-1.0 mg/kg intravenous administration, range 0.7-22.4; format: functional, Canis lupus familiaris, Artery
Outline: as §1

Canis familiaris [11] = test: Positive inotropic effect (increased myocardial contractility) in anesthetized dogs at 0.01-1.0 mg/kg intravenous administration, range 10.2-146.7

For `CC1CC(O)=NN=C1c1ccc(-n2ccnc2)cc1` (configuration not stated) [CI-930], which dP/dt max (Canis familiaris [1]) is on record?
The dP/dt max was 50.2.

And the ED50 (Canis familiaris [2])?
The ED50 was 0.013 mg/kg.

What about the Heart rate (Canis familiaris [3]) of the same compound?
The Heart rate was 41.6.

What about the dP/dt max (Canis familiaris [4]) of the same compound?
The dP/dt max was 10.5.

What about the Heart rate (Canis familiaris [5]) of the same compound?
The Heart rate was 2.5.

What about the Blood pressure (Canis familiaris [6]) of the same compound?
The Blood pressure was 19 and 7.4.

With `CSc1ccc(C(=O)c2[nH]c(=O)[nH]c2C)cc1` [ENOXIMONE] as the compound, how does the ED50 (Canis familiaris [2]) read?
The ED50 was 0.283 mg/kg.

What does the source list for `O=C1CCC(c2ccc(-n3ccnc3)cc2)=NN1` [IMAZODAN]?
inhibition (Bos taurus): 50%; Heart rate (Canis familiaris [7]): 0; ED50 (Canis familiaris [2]): 0.045 mg/kg; Heart rate (Canis familiaris [8]): 48.1; dP/dt max (Canis familiaris [9]): 42.6; Blood pressure (Canis familiaris [10]): 0.7; dP/dt max (Canis familiaris [11]): 10.2

With `Nc1cc(-c2ccncc2)c[nH]c1=O` [INAMRINONE] as the compound, how does the ED50 (Canis familiaris [2]) read?
Its ED50 is 0.389 mg/kg.

How did the ED50 (Canis familiaris [2]) turn out when `Cc1[nH]c(=O)c(C#N)cc1-c1ccncc1` [MILRINONE] was run?
Its ED50 is 0.037 mg/kg.

How did the ED50 (Canis familiaris [2]) turn out when `COc1cc([S+](C)[O-])ccc1-c1nc2cccnc2[nH]1` (configuration not stated) [SULMAZOLE] was run?
Its ED50 is 0.435 mg/kg.
